# Rows were chosen to be rich in hits. Some 1.9% of all compounds tested hit in one or more screens of this group.
# Rad51 HR inh = Rad51 (human) homologous recombination inhibition; hRad51 DNA strand exchange, fluorescence dequenching; 200,000 tested, 0.085% active; AID 1385; Q06609; inhibition, % at 10 µM;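 active = inhibition above 40% at the single screening dose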;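 also: 0% = DMSO control wells and 100% = blanks with heterologous ssDNA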
#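 Test system: preformed human Rad51 ssDNA filaments; also added: Donor/quencher-labelled 47-bp dsDNA substrate; doses: 10 µM final, single point; times: 37 °C 15-min filament assembly, 30-min compound preincubation, 15-min exchange; detection: FRET fluorescence dequenching, excitation 485 nm, emission 520 nm; read-out basis: Fluorescence-based percent inhibition, control- and blank-normalised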
# H9c2 TAG inh = triacylglycerol accumulation inhibition; 230,000 tested, 0.66% active; inhibition, % at 12.5 µM; AID 651582; H9c2 cells, Nile Red lipid (TAG) fluorescence; cells loaded with 200 µM oleic acid;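 active = pattern-corrected inhibition of lipid staining of at least 50% with the nuclear-stain viability signal not falling by more than 50%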;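 also: 0% = DMSO wells and 100% = triacsin C control wells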
# Hsp70 act = switches on Hsp70 transcription; AID 1203; 200,000 tested, 0.04% active; HeLa Hsp70 promoter luciferase reporter, luminescence; scaled: vehicle 0, proteasome-inhibitor control 100%; activation, % at 10 µM;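 active = activation above the mean across all tested compounds plus 3 SD, cutoff set per campaign, cut at about 5.5% in these data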;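 also: 100% = MG132 at 30 µM as the positive control and 0% = DMSO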
# HIF activator = HIF pathway transcriptional activation. U2OS HRE-luciferase reporter, luminescence; normalized: DMSO 0%, desferrioxamine 100%. activation, % at 7.5 µM (by protocol). 300,000 tested, 0.32% active;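 active = mean activation of at least 10% of the iron chelator positive control signal, with at least half of replicates also reaching 10%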
# FXN GAA850 act = increases GAA850 frataxin promoter reporter activity; HEK293 lucGAA850 FXN promoter luciferase reporter, 24 h; percent of 10 µM SAHA response; activation, % at 6 µM; 360,000 tested, 0.56% active; AID 540364;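 active = activation above the average of all compounds screened plus 3 SD, cutoff fixed separately per campaign, cut at about 7.5% in these data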;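 also: 0% = DMSO wells and 100% = 10 µM SAHA wells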
# ABHD5-PLIN5 inh = inhibitors of human ABHD5-perilipin-5 interaction; Q00G26+Q8WTS1; Split G. princeps luciferase complementation, luminescence, 4 h; inhibition, % at 4 µM; 360,000 tested, 0.78% active;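 active = inhibition above the mean inhibition across every tested compound plus 3 SD, cut at about 22% in these data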;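 also: 0% = DMSO only wells and the 100% control is not disclosed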
# ABHD5 PLIN5 conf = confirmation of human ABHD5-PLIN5 interaction inhibitors; shares compounds with ABHD5-PLIN5 inh; biochemical ABHD5-PLIN5 interaction, luminescence; inhibition, % at 4 µM; 2,200 tested, 67% active; AID 651612; in the data active = inhibition above about 23%;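 also: 0% = DMSO vehicle wells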
# HNF4 counter = counter-screen for ABHD5-PLIN5 inhibitors: HNF4 split-luciferase. shares compounds with ABHD5-PLIN5 inh. HNF4 dimerization, luminescence, biochemical. inhibition, % at 4 µM. 2,200 tested, 77% active;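 active = mean inhibition across replicate wells exceeding the computed hit threshold, cut at about 13% in these data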;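 also: light from luciferase halves that rejoin when HNF4 fusion proteins dimerize; 0% = DMSO only wells and the 100% control is not given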
# Target sequence (P41235 whole entry, looked up, the tested form may be a part): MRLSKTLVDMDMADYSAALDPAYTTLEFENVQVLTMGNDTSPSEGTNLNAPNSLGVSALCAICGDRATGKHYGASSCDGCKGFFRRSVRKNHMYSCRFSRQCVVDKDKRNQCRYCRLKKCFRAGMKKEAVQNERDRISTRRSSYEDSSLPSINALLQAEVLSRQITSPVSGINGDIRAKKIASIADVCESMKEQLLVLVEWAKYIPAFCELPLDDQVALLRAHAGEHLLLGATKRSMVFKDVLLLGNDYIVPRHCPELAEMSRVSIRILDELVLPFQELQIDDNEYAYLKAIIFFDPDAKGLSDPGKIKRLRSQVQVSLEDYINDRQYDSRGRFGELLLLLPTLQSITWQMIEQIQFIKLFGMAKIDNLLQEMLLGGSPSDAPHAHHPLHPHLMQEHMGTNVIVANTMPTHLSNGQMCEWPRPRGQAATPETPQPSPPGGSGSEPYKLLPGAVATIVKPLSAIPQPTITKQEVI
# Active calls of the source: *; i = inactive; nt = no result given.
SMILES,Rad51 HR inh,H9c2 TAG inh,Hsp70 act,HIF activator,FXN GAA850 act,ABHD5-PLIN5 inh,ABHD5 PLIN5 conf,HNF4 counter
COc1ccc(OC)c(/C=N\NC(=O)c2ccc(-c3ccccc3)cc2)c1,nt,nt,nt,nt,-2,3,nt,nt
O=C1Nc2ccccc2C1=Nc1cccc(Cl)c1,nt,nt,nt,0,1,78*,-14,0
Cc1cnc(NC(=O)CN2C(=O)C3CC=CCC3C2=O)s1 (stereo unspecified),-3,-3,0,0,1,-3,nt,nt
O=C(COC(=O)c1ccc(O)cc1O)Nc1cc(-c2ccccc2)nn1-c1ccccc1,nt,12,nt,-13,3,-3,nt,nt
CC(O)CC(=O)OC[C@]12CC[C@H]3[C@@](C)(CC[C@H]4C(C)(C)CCC[C@]34C)[C@@H]1CC(C1=CC(=O)OC1O)O2 (stereo partly specified),nt,nt,nt,nt,-12,80*,97*,71*
O=C(COC(=O)c1cccnc1)c1ccc(Cl)c(Cl)c1,-4,-2,0,0,1,1,nt,nt
COC(=O)c1ccc2nc(-c3ccco3)c(Cc3ccc(OC)cc3C)n2c1,nt,nt,nt,nt,nt,47*,72*,83*
COc1ccc(S(=O)(=O)Nc2ccc3c(c2)C(=O)N([C@H](C)CO)C[C@H](C)[C@@H](CN(C)C(=O)Nc2c(C)noc2C)O3)cc1,nt,9,nt,nt,2,4,nt,nt
CC(C)(C)OC(=O)N1CCC[C@@H]1C(=O)N1CCC[C@@H]1C(=O)NCc1ccccc1Cl,nt,nt,nt,nt,nt,6,nt,nt
O=C(O)c1cccc(S(=O)(=O)Nc2ccccc2C(=O)NCCc2ccccc2)c1,nt,nt,nt,1,4,-6,nt,nt
CN(C)/C=C1\C(=O)Nc2ccccc21,-4,-2,0,0,2,-2,nt,nt
O=C(COC(=O)c1cccc(S(=O)(=O)N2CCc3ccccc3C2)c1)NCc1ccco1,-10,nt,0,0,-2,-3,nt,nt
N#C/C(=C\c1ccccc1OCc1ccc(C(=O)O)cc1)C(=O)Nc1ccc(O)cc1,0,-16,0,0,4,46*,58*,56*
CC(=O)Oc1c(Cl)cc(N(C(C)=O)S(=O)(=O)c2ccccc2)c2ccccc12,nt,-6,nt,0,0,58*,49*,15*
O=C(O)c1ccccc1Sc1c([N+](=O)[O-])cc(C(F)(F)F)cc1[N+](=O)[O-],31,-5,0,0,1,27*,47*,30*
CCN(CC)c1ccc(C(=C2C=CC(=[N+](CC)CC)C=C2)c2ccccc2)cc1,nt,141,nt,nt,-15,98*,102*,109*
COc1ccccc1-c1ncn(Cc2cccc(-c3ccccc3)c2)c1-c1ccco1,nt,nt,nt,nt,nt,25*,22*,37*
CN1CCS/C1=C/C=C1/SC(=S)N(Cc2ccccc2)C1=O,i,-26,0,0,3,25*,22*,18*
O=c1[nH]c2cc([N+](=O)[O-])ccc2c2cc(Br)ccc12,nt,16,nt,nt,6,-5,nt,nt
Cc1ccsc1/C=N/NC(=O)CNC(=O)c1cccc([N+](=O)[O-])c1C,1,7,0,-4,-1,25*,2,0
Cc1ccc2c(c1)c1c(n2CC(O)Cn2ccnc2C)C(=O)CCC1 (stereo unspecified),-12,15,0,0,1,0,nt,nt
Oc1c(CN2CCOCC2)cc(CN2CCOCC2)cc1CN1CCOCC1,nt,8,nt,nt,0,5,nt,nt
O=C(O)c1ccccc1NS(=O)(=O)c1cccc(-n2sc3ccccc3c2=O)c1,nt,nt,nt,0,-1,37*,93*,115*
Cc1ccc(N(Cc2ccccc2)C(=O)c2ccc(F)c(S(=O)(=O)N3CCOCC3)c2)cc1,nt,6,nt,0,0,6,nt,nt
Cc1ccc(-n2cc(-c3ccccc3)c3c(N4CCN(C)CC4)ncnc32)cc1,4,15,0,0,0,24*,11,1
SMILES,Rad51 HR inh,H9c2 TAG inh,Hsp70 act,HIF activator,FXN GAA850 act,ABHD5-PLIN5 inh,ABHD5 PLIN5 conf,HNF4 counter
CCN(C(=O)CSc1nnc(-c2ccc(F)cc2)n1C)C1CCS(=O)(=O)C1 (stereo unspecified),nt,-6,nt,nt,0,-8,nt,nt
O=C(NCc1ccccc1)C(c1cccc2ccccc12)n1c(=O)c(-c2ccccc2)nc2ccccc21 (stereo unspecified),nt,nt,nt,nt,nt,8,nt,nt
COc1cc(NC(=O)C/C(C)=N/NC(=O)C(=O)NC2CCCCC2)c(OC)cc1Cl,nt,-13,0,1,2,24*,6,5
CC(C)/C=C/CN1CCC(Oc2ccc(C(=O)N3CCCC3)cc2)CC1,nt,-2,nt,0,2,4,nt,nt
CC(=O)Nc1cccc(C(=O)/C=C/c2ccc(C)cc2)c1,-14,nt,0,3,-7,49*,87*,82*
CC1(C)Cc2cccc(OCC(=O)N3CCN(c4ccccc4)CC3)c2O1,14,nt,0,-1,3,82*,1,0
O=C(CN1C(=O)NC2(CCCC2)C1=O)N1CCN(Cc2ccccc2)CC1,nt,-12,nt,0,1,8,nt,nt
COCCCN1C(=O)c2[nH]nc(-c3ccccc3O)c2C1c1ccc(Cl)cc1 (stereo unspecified),4,21,0,3,-14,-1,nt,nt
O=C(/C=C/c1ccc([N+](=O)[O-])cc1)c1ccco1,nt,nt,nt,1,3,33*,91*,91*
COC(=O)c1cc(=O)n(Cc2cccs2)c(=Nc2ccc(F)cc2)s1,-4,12,0,0,2,45*,65*,44*
O=C(NCc1ccco1)c1cc2nc(-c3cccs3)cc(C(F)(F)F)n2n1,-7,nt,0,0,3,23*,13,16*
COc1cccc(-c2sc3ccccc3c2-c2ccc(OCCN3CCCC3)cc2)c1,nt,15,nt,nt,1,17,nt,nt
COc1cc(/C=C/[N+](=O)[O-])ccc1OC(=O)/C=C/c1ccc(F)cc1,nt,48,nt,-13,8.7*,30*,49*,73*
COc1ccc(/C=C/C(=O)c2c(O)c(OC)c3occc3c2OC)cc1,-8,3,0,nt,0,49*,79*,65*
CC(=O)c1sc(NC(=O)COc2ccc(C(C)C)c(C)c2)nc1C,nt,-11,0,0,-1,-2,nt,nt
OCc1c[nH]c(=S)n1CCOc1cccc(C(F)(F)F)c1,nt,nt,nt,-1,2,-10,nt,nt
O=C(O)c1ccccc1NSc1ccccc1[N+](=O)[O-],-12,-5,0,0,0,6,nt,nt
COc1ccc2c(C#CCCO)c(-c3ccc(S(C)(=O)=O)cc3)sc2c1,nt,21,nt,nt,4,30*,17,3
